Measured values from different studies.
Protocols differ between the studies behind these lines. Converted amounts (≈) assume the structure as drawn.

`Cc1cc(Nc2ncc(Cl)c(Nc3ccccc3S(=O)(=O)C(C)C)n2)c(OC(C)C)cc1C1CCNCC1` gave an inhibition of 93% (NCI-H3122; cell growth or viability, MTT; 10 µg/mL, 72 h).
For `CN(C)[C@@H]1C(O)=C(C(N)=O)C(=O)[C@@]2(O)C(O)=C3C(=O)c4c(O)c(N)nc(Cl)c4C[C@H]3C[C@@H]12`, the MIC was 1 µg/mL (≈ 2.15 µM) (Enterobacter cloacae; microbial growth, broth dilution; ATCC13047).
With `Oc1ccccc1-c1nc2ccccc2[nH]1` the IC50 was 15.4 µM (human Rhabdomyosarcoma cell; cell growth or viability, MTT; 48 h).
`C[C@@H](Oc1cc(-c2cnn(C3CCNCC3)c2)cnc1N)c1c(Cl)ccc(F)c1Cl` has an inhibition of 85.8% (NCI-H3122; cell growth or viability, MTT; 5 µg/mL, 72 h).
`C/C=C(\C)c1cc(OC(=O)c2c(O)c(C)c(O)c(Cl)c2/C(C)=C/C)c(C)c(O)c1C(=O)O` has an MIC of 64 µg/mL (≈ 139 µM) (Enterococcus gallinarum; microbial growth, broth dilution; GALLINARUM).
`CCCc1nc(N(C)C)c2c(c1O)C(=O)C1=C(O)[C@]3(O)C(=O)C(C(N)=O)=C(O)[C@@H](N(C)C)[C@@H]3C[C@@H]1C2.Cl.Cl` has an MIC of greater than 32 µg/mL (Enterobacter cloacae; microbial growth, broth dilution; ATCC13047).
`O=[N+]([O-])c1ccc(-c2nc3ccccc3n2Cc2ccccc2)cc1` has an IC50 of 7.44 µM (human Rhabdomyosarcoma cell; cell growth or viability, MTT).
For `CN(C)c1cc(CNCC(C)(C)C)c(O)c2c1C[C@H]1C[C@H]3[C@H](N(C)C)C(O)=C(C(N)=O)C(=O)[C@@]3(O)C(O)=C1C2=O`, the MIC was 4 µg/mL (≈ 7.19 µM) (Enterobacter cloacae; microbial growth, broth dilution; ATCC13047).
For `Cc1ccc2nc(-c3ccc(Cl)cc3)[nH]c2c1`, the IC50 was 48.3 µM (human Rhabdomyosarcoma cell; cell growth or viability, MTT; 48 h).
`CC(C)Oc1c(NC(=O)c2ccc(NC(=O)[C@H](CC(N)=O)NC(=O)c3ccc(NC(=O)c4ccc(C#N)cn4)cc3)cc2)ccc(C(=O)Nc2ccc(C(=O)O)cc2)c1O` gave an MIC of greater than 64 µg/mL (Serratia marcescens; microbial growth; DSM30121).
`C=CCn1c(-c2ccc([N+](=O)[O-])cc2)nc2ccccc21` gave an IC50 of 32.6 µM (human Rhabdomyosarcoma cell; cell growth or viability, MTT).
`CC(C)CCNc1nc(Cl)c2c(c1O)C(=O)C1=C(O)[C@]3(O)C(=O)C(C(N)=O)=C(O)[C@@H](N(C)C)[C@@H]3C[C@@H]1C2.Cl.Cl.Cl` gave an MIC of greater than 32 µg/mL (Enterobacter cloacae; microbial growth, broth dilution; ATCC13047).
